Measured values as given in the RNAGym collection of RNA variant scans (doi:10.1126/science.aae0568).
This sample holds only a part of the variants without activity.

B1: tRNA (parent)
chain: GUUCCGUUGGCGUAAUGGUAACGCGUCUCCCUCCUAAGGAGAAGACUGCGGGUUCGAGUCCCGUACGGAACG

Variants of: B1
Assay: yeast fitness relative to wild type (ratio to wild type); higher = fitter; tRNA-Arg(CCU), competitive growth, 37 C, YPD
Method in brief: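 Gene amplicons from the start population and from each of six end populations were read by 100-nucleotide paired-end sequencing. Those end populations came from pooled Saccharomyces cerevisiae strains carrying tRNA-Arg(CCU) gene variants at the native locus, competed in YPD at 37°C for 24 hours. Fitness relative to wild type was worked out from changes in genotype frequencies. Genotypes needed ≥ 100 starting reads, and estimates < 0.5 were set to 0.5.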
With C4G G23C G52A U54C the yeast fitness was ≤ 0.5.
With C5U A14G U28C U64C the yeast fitness was ≤ 0.5.
Work on C55U A69U yielded a yeast fitness of 0.684.
In the case of A15U C22U G52A, the yeast fitness is reported as 0.596.
With U2C U3C C34U C55A the yeast fitness was ≤ 0.5.
A14C G50A showed a yeast fitness of 0.612.
Variant C31U C46G C55U has a yeast fitness of 0.542.
C30U C49U A70C showed a yeast fitness of 0.543.
For A21U C33U G38A A45U U53A C62U G63C, the yeast fitness was ≤ 0.5.
In the case of A14C U26A C29U C49U, the yeast fitness is reported as ≤ 0.5.
U7C A15U G39A showed a yeast fitness of 0.623.
Work on U2G C22U C24G yielded a yeast fitness of 0.596.
With U59A C62G the yeast fitness was 0.563.
Work on U59A C62A yielded a yeast fitness of 0.657.
For G12A A21C C24A A69C, the yeast fitness was 0.933.
A57C C62G gave a yeast fitness of 0.818.
In the case of G48A G51C G67C, the yeast fitness is reported as ≤ 0.5.
With G12A A42U C60G A69G the yeast fitness was ≤ 0.5.
With C33U G50C A70U the yeast fitness was ≤ 0.5.
A21U A43C gave a yeast fitness of 0.974.
In the case of A15G A37G G56C, the yeast fitness is reported as ≤ 0.5.
C24A A65C gave a yeast fitness of 0.725.
U2G A65G gave a yeast fitness of 1.11.
For C5U G17A C29U G52C C55G, the yeast fitness was ≤ 0.5.
For G23A A43G U64C, the yeast fitness was ≤ 0.5.
A20C U54A gave a yeast fitness of 0.698.
With A15G C30G U64C the yeast fitness was ≤ 0.5.
In the case of C4G C27G C30G C49U C60U G63C, the yeast fitness is reported as 0.562.
With C5U C24A C33U A70U the yeast fitness was ≤ 0.5.
For G50A G51U, the yeast fitness was 0.664.
In the case of G25C, the yeast fitness is reported as 1.
In the case of G52C C61G, the yeast fitness is reported as ≤ 0.5.
For U7G A14U U53A, the yeast fitness was 0.554.
With U16A G58C C61A the yeast fitness was ≤ 0.5.
With A15U G39A A57G the yeast fitness was ≤ 0.5.
In the case of G12C G17A C46G C49U, the yeast fitness is reported as ≤ 0.5.
In the case of U3G C11G U13A C30G C66U A69U, the yeast fitness is reported as ≤ 0.5.
For A20C A40U G48A C61A G68A, the yeast fitness was ≤ 0.5.
For U8C A20C C22A C24U, the yeast fitness was ≤ 0.5.
In the case of C22U G67A, the yeast fitness is reported as 0.78.
In the case of U16C C30A A37U, the yeast fitness is reported as ≤ 0.5.
Variant U2C G9A A20G has a yeast fitness of 1.07.
In the case of U47G C66U, the yeast fitness is reported as 0.691.
For C5A A20G C24U G38C G56C, the yeast fitness was ≤ 0.5.
With U3C C11U U53C the yeast fitness was 0.588.
For A15G C30G G68A, the yeast fitness was ≤ 0.5.
Work on G10A C30U G41A A69C yielded a yeast fitness of 0.548.
With C33U U47C G48A G58A the yeast fitness was 0.506.
In the case of A21G A37C G38A A65U G68C, the yeast fitness is reported as ≤ 0.5.
For U2C U3C C34U A65G, the yeast fitness was ≤ 0.5.
With G17A C55G A70C the yeast fitness was ≤ 0.5.
G9A U26G showed a yeast fitness of 0.967.
G10C A57G gave a yeast fitness of 0.604.
For U16C C33U G63C, the yeast fitness was 0.508.
In the case of U2G U26A U54A, the yeast fitness is reported as ≤ 0.5.
Variant C24U A36C A43U has a yeast fitness of 0.578.
For G23C U26C C27U C46U A69C, the yeast fitness was ≤ 0.5.
For U2C U8G C11U C24U A37U C66A, the yeast fitness was ≤ 0.5.
In the case of U3G C4A A40U U54C, the yeast fitness is reported as ≤ 0.5.
Work on C4A C11G U19G U53C yielded a yeast fitness of 0.698.
C5U U8A G18C showed a yeast fitness of 0.577.
Work on G23C C27U yielded a yeast fitness of 0.726.
In the case of U16A G23C C29U C31G A57C, the yeast fitness is reported as ≤ 0.5.
In the case of C4G U19A A37U A42G, the yeast fitness is reported as 0.55.
With C4A C5U C22U C31A C34A the yeast fitness was ≤ 0.5.
Work on C4U A45U A69U yielded a yeast fitness of 0.827.
U3C U13G A70G showed a yeast fitness of 0.698.
Work on U26G A45U yielded a yeast fitness of 0.789.
With C4G G6A G23A A43G C55U the yeast fitness was ≤ 0.5.
For U26A C49A, the yeast fitness was 0.637.
In the case of U2A U7A C27U C46G, the yeast fitness is reported as ≤ 0.5.
For G9C G39C A69U, the yeast fitness was ≤ 0.5.
A20G G39A showed a yeast fitness of 0.955.
In the case of G10C C24G A70U, the yeast fitness is reported as ≤ 0.5.
With G9C A21U C31G A40C C62U U64C the yeast fitness was 0.518.
In the case of U8A C11A C66U, the yeast fitness is reported as 0.585.
In the case of C29G G48C C49U C61A, the yeast fitness is reported as ≤ 0.5.
U7C A57C gave a yeast fitness of 0.612.
For C22U C24U C33G C55G, the yeast fitness was ≤ 0.5.
In the case of A14G C31U C49A, the yeast fitness is reported as ≤ 0.5.
Work on C5G A42G U54A yielded a yeast fitness of 0.639.
C29G G67C showed a yeast fitness of 0.667.
With U16G G41C the yeast fitness was 0.604.
With U2C A20U A45G the yeast fitness was ≤ 0.5.
For C29G C33G G58C C62G, the yeast fitness was ≤ 0.5.
For G6A A42U G58A, the yeast fitness was 0.634.
With A20C G25C U35A A45U the yeast fitness was ≤ 0.5.
With C5G U26C A37G C60A the yeast fitness was ≤ 0.5.
In the case of C22G A36C A37C, the yeast fitness is reported as ≤ 0.5.
With C49A G50U C62U the yeast fitness was ≤ 0.5.
In the case of C4A C30G A40U C49U, the yeast fitness is reported as ≤ 0.5.
In the case of C5G C27U G51A C60G A70G, the yeast fitness is reported as ≤ 0.5.
For C27G C33A G48A G51C, the yeast fitness was ≤ 0.5.
For U47C C66U A70U, the yeast fitness was 0.548.
In the case of U16A G18A C31U A69C, the yeast fitness is reported as ≤ 0.5.
With C27U C31A G44C A70G the yeast fitness was ≤ 0.5.
C55A G58C C66G showed a yeast fitness of 0.623.
In the case of C4U G41C A65G, the yeast fitness is reported as 0.65.
In the case of C11U A21U A42G C60A, the yeast fitness is reported as ≤ 0.5.
With C31A C34G A42G A45U the yeast fitness was ≤ 0.5.
With A40C C46G G51C A57C A65U A70C the yeast fitness was 0.555.
U3C U54G gave a yeast fitness of 0.536.
In the case of A36U C46G U54C C62A A69C, the yeast fitness is reported as ≤ 0.5.
U16A C62G showed a yeast fitness of 0.867.
For G18C A36G C61A, the yeast fitness was ≤ 0.5.
Variant C27U G38C G44C has a yeast fitness of 0.531.
For U7A G23A C24U U35A C60A A69U, the yeast fitness was ≤ 0.5.
For G12A G39C G67A, the yeast fitness was ≤ 0.5.
With U3A A14G G23C A65C the yeast fitness was ≤ 0.5.
With C24G C34U A36C the yeast fitness was ≤ 0.5.
In the case of G23C C49G C62U, the yeast fitness is reported as ≤ 0.5.
U13A A15C C33G C49U C61U showed a yeast fitness of 0.574.
In the case of U7C C30A U54A A57C, the yeast fitness is reported as ≤ 0.5.
In the case of G41A A42U U59G, the yeast fitness is reported as ≤ 0.5.
With C4A G56C C66U the yeast fitness was ≤ 0.5.
In the case of A21C C24U A36C A57U, the yeast fitness is reported as ≤ 0.5.
A21U U54A A70G gave a yeast fitness of 0.565.
C31U G63A gave a yeast fitness of 1.14.
With G17A G48C G56C the yeast fitness was 0.575.
In the case of G10A A37C A42G, the yeast fitness is reported as ≤ 0.5.
G23C A65C showed a yeast fitness of 0.619.
With A37G A42C C55G G68C the yeast fitness was ≤ 0.5.
With G10C C30G the yeast fitness was 0.507.
In the case of A21G C30G G51C, the yeast fitness is reported as ≤ 0.5.
With U59G G67C the yeast fitness was 0.659.
In the case of U28G A57C A65C, the yeast fitness is reported as ≤ 0.5.
For A15U C34G A37G A40C U64C, the yeast fitness was ≤ 0.5.
C4U U28A gave a yeast fitness of 0.749.
In the case of C5U G17A C33A C49U C66U, the yeast fitness is reported as ≤ 0.5.
In the case of C27U U47C C55U C62G A69U, the yeast fitness is reported as ≤ 0.5.
For U2C C5U C27G U28A A43U, the yeast fitness was ≤ 0.5.
For C34U U54C, the yeast fitness was 0.569.
C5G U26C A65U gave a yeast fitness of 0.67.
In the case of C5G A20G A36C G63A, the yeast fitness is reported as ≤ 0.5.
In the case of C11A G17A U35G U59C, the yeast fitness is reported as 0.568.
For A15C C34G C49G U54C C66G G68C, the yeast fitness was ≤ 0.5.
For C24A A36C A40G, the yeast fitness was 0.789.
With U26C C29G C49U the yeast fitness was ≤ 0.5.
For C34G C46U A57U C60G A65C, the yeast fitness was ≤ 0.5.
In the case of G12C C30U G56A, the yeast fitness is reported as 0.54.
G12A C55U C66G showed a yeast fitness of 0.569.
G44C U59C showed a yeast fitness of 0.791.
Variant A36U U64C has a yeast fitness of 0.581.
A21C C33U showed a yeast fitness of 0.687.
For G10C C33G A57G, the yeast fitness was ≤ 0.5.
In the case of C4G U7C G41A A42C G50C A70G, the yeast fitness is reported as ≤ 0.5.
U16C C22U C24U C29U C60U showed a yeast fitness of 0.551.
For G25U G44C, the yeast fitness was 0.647.
In the case of C4A G17A G41A G67A, the yeast fitness is reported as ≤ 0.5.
Work on C30A G39A U47A G63C yielded a yeast fitness of 0.528.
For C33G U59A C60G C61G, the yeast fitness was ≤ 0.5.
For U19A U26A U64A, the yeast fitness was 0.553.
In the case of C5U G10A C62G C66G, the yeast fitness is reported as ≤ 0.5.
Variant G23C C46U has a yeast fitness of 0.568.
With G6C A37U U53C A69U the yeast fitness was ≤ 0.5.
With C11U C24U G44C C49A the yeast fitness was ≤ 0.5.
For C22G C24G C27G G58C, the yeast fitness was ≤ 0.5.
In the case of C5A A57C, the yeast fitness is reported as 0.719.
In the case of A14C U19C C27A G41C A42U C66U, the yeast fitness is reported as 0.582.
For C34U C55A C62U C66U, the yeast fitness was ≤ 0.5.
With A20U G39C C55G the yeast fitness was ≤ 0.5.
For A43U C55G, the yeast fitness was 0.537.
In the case of U13A G51C, the yeast fitness is reported as 0.58.
G18A G51A gave a yeast fitness of 0.625.
In the case of G9A C49U, the yeast fitness is reported as 0.845.
For U3A C24G C29U A36G A43U, the yeast fitness was ≤ 0.5.
Work on G9A C11G U32G A45G C49U U53A yielded a yeast fitness of 0.549.
